Assay results taken from BindingDB's records for doi:10.1021/jm00148a007 (1985).

Key:
Histamine H2 receptor [1] = biological target: T1, Histamine H2 receptor (Cavia porcellus, UniProt P47747); test: Antagonistic activity against H2 receptor in guinea pig was evaluated
Outline: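 Isolated guinea pig atrium preparation loaded with 400-mg tension, with propranolol (0.5 μM) present throughout. Histamine concentration-response curves were run with and without several antagonist concentrations (B). The dose ratio x was taken from histamine concentrations giving half-maximal responses. K_B was calculated as B/(x − 1), and pA2 = −log K_B.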

Histamine H2 receptor [2] = biological target: T1, Histamine H2 receptor; test: Antagonistic activity against H2 receptor in guinea pig.

T1 sequence (P47747 whole entry): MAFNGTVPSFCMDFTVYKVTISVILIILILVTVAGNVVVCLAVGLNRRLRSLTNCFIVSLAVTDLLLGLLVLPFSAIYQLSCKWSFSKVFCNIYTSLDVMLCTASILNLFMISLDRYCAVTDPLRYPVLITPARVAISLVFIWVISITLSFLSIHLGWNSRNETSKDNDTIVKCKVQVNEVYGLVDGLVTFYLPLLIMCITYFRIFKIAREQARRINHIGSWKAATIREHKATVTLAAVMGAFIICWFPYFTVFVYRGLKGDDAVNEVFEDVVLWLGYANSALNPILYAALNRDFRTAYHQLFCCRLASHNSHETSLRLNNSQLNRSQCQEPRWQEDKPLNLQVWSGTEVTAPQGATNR

| Compound | Kd (Histamine H2 receptor [1]) [µM] | Kd (Histamine H2 receptor [2]) [µM] |
| --- | --- | --- |
| CSC(=NCCSCc1[nH]cnc1C)NCCCc1cnc[nH]1 | 17.8 |  |
| Cc1nc[nH]c1CSCCNC(=N)NCCCc1cn(C)cn1 |  | 1.58 |
